The values below come from ChEMBL document CHEMBL4393708, “Pyridinylimidazoles as dual glycogen synthase kinase 3β/p38α mitogen-activated protein kinase inhibitors” (Eur J Med Chem, 2019).

The target in data set [1] is T1, Mitogen-activated protein kinase 14 (Homo sapiens, UniProt Q16539). Description: Inhibition of p38alpha MAPK (unknown origin) using ATF-2 as substrate after 1 hr by ELISA. Background: An ELISA detects its analyte on a solid surface through an enzyme-linked reagent.
Data set [2] has as its target Glycogen synthase kinase-3 beta (Homo sapiens, UniProt P49841). Briefly: Competitive inhibition of human recombinant full length GSK3beta using YRRAAVPPSPSLSRHSSPHQ(pS)EDEEE as substrate preincubated with enzyme for 10 mins followed by substrate and 25 uM ATP addition measured after 60 mins by ADP-Glo luminescence assay. In short, it runs like this:
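Compounds in serial dilutions were preincubated with kinase for 10 min at rt. Substrate/ATP was then added and the reaction ran 60 min at rt. ADP-Glo reagent 60 min, detection reagent 30 min, then luminescence read (500 ms integration).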

A short description of data set [3]: Drug uptake in RjOrl:Swiss CD-1 mouse brain at 10 mg/kg, iv administered as single dose measured after 2 hrs by LC-MS analysis. Type of data set: ADME, organism-based. Particulars: read-out: Drug uptake. In short, it runs like this:
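Adult male RjOrl:Swiss CD-1 mice got one intravenous dose of 10 mg/kg. Plasma was sampled at 10, 30 and 120 min. After the last sample the mice were sacrificed and brains dissected. Blood and brain samples were prepared and analysed by LC-MS for parent and sulfoxide metabolite; brain levels reported as ng/g.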

Data set [4] concerns the target Glycogen synthase kinase-3 alpha (Homo sapiens, UniProt P49840). Briefly: Inhibition of human recombinant full length GSK3alpha using YRRAAVPPSPSLSRHSSPHQ(pS)EDEEE as substrate preincubated with enzyme for 10 mins followed by substrate and 25 uM ATP addition measured after 60 mins by ADP-Glo luminescence assay. In short, it runs like this:
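Recombinant human GSK3α at 0.50 ng/µL, 25 µM ATP, 0.2 µg/µL substrate G50-58, serial compound dilutions. Kinase was preincubated with compound 10 min at rt, then run 60 min at rt after substrate/ATP addition. ADP-Glo reagent 60 min, detection reagent 30 min, luminescence read. Uninhibited-kinase and ATP/substrate-only controls were included.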

For data set [5], the target named is T1, Mitogen-activated protein kinase 14. Description: Inhibition of human recombinant p38alpha MAPK upto 10000 nM using Ulight-CFFKNIVTPRTPPPSQGK-amide as substrate measured after 30 mins by LANCE assay relative to control.
Data set [6] is filed under the species Homo sapiens. Description: Selectivity ratio, Ratio of IC50 for human recombinant full length GSK3beta to IC50 for p38alpha MAPK (unknown origin). In short, it runs like this:
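GSK3β was measured by ADP-Glo using 0.58 ng/µL recombinant human enzyme, 25 µM ATP and 0.2 µg/µL substrate peptide G50-58. Kinase was preincubated with serial compound dilutions for 10 min at rt, then reacted for 60 min at rt, with luminescence read-out. p38α inhibition was measured by ELISA.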

Data set [7] is described as follows: Metabolic stability in human liver microsomes assessed as parent compound remaining after 240 mins by LC-MS analysis relative to control. Type of data set: ADME, Microsome. The note with it: read-out: Stability. (Liver microsomes are a subcellular fraction often used to study metabolism.)
The nature of data set [8]: Metabolic stability in human liver microsomes assessed as parent compound remaining after 120 mins by LC-MS analysis relative to control. It is filed as ADME, Microsome. The note with it: read-out: Stability.
Data set [9] in a line: Metabolic stability in human liver microsomes assessed as parent compound remaining after 30 mins by LC-MS analysis relative to control. Type of data set: ADME, Microsome. Particulars: read-out: Stability.
A short description of data set [10]: Metabolic stability in human liver microsomes assessed as parent compound remaining after 20 mins by LC-MS analysis relative to control. It is filed as ADME, Microsome. Particulars: read-out: Stability.
A short description of data set [11]: Metabolic stability in human liver microsomes assessed as parent compound remaining after 10 mins by LC-MS analysis relative to control. Type of data set: ADME, Microsome. The note with it: read-out: Stability.
Data set [12] is described as follows: Metabolic stability in human liver microsomes assessed as parent compound remaining after 180 mins by LC-MS analysis relative to control. Type of data set: ADME, Microsome. The note with it: read-out: Stability.
Data set [13] in a line: Metabolic stability in human liver microsomes assessed as parent compound remaining after 60 mins by LC-MS analysis relative to control. Type of data set: ADME, Microsome. Particulars: read-out: Stability.
Data set [14] deals with Blood. Description: Inhibition of LPS-induced TNFalpha production in human whole blood preincubated with compound for 15 mins followed by LPS addition measured after 2.5 hrs by ELISA. It is filed as functional, tissue-based.

A value given as a limit tells only on which side of the number the result lay.

T1 sequence (Q16539 whole entry): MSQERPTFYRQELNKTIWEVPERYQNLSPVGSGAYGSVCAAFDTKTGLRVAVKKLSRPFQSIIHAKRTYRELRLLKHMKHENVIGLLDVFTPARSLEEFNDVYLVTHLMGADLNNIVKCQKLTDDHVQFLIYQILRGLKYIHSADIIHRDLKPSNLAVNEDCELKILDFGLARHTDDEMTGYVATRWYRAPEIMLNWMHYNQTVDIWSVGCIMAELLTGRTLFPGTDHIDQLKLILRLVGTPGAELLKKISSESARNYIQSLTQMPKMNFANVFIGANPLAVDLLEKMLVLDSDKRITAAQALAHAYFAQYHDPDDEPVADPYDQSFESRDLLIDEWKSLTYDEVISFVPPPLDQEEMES
Glycogen synthase kinase-3 alpha, sequence (P49840 whole entry): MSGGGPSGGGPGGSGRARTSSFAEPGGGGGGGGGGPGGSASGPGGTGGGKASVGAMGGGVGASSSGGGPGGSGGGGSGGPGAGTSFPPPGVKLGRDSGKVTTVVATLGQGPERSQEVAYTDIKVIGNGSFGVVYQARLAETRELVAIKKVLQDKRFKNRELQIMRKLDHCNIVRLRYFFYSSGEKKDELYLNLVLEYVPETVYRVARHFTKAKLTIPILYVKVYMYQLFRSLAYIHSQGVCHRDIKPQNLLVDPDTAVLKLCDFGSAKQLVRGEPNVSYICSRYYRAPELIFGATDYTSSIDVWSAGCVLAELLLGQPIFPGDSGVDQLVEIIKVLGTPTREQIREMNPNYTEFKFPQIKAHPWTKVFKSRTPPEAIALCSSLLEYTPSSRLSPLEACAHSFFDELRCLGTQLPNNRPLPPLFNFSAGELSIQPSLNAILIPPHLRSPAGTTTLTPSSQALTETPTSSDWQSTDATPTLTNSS
Glycogen synthase kinase-3 beta, sequence (P49841 whole entry): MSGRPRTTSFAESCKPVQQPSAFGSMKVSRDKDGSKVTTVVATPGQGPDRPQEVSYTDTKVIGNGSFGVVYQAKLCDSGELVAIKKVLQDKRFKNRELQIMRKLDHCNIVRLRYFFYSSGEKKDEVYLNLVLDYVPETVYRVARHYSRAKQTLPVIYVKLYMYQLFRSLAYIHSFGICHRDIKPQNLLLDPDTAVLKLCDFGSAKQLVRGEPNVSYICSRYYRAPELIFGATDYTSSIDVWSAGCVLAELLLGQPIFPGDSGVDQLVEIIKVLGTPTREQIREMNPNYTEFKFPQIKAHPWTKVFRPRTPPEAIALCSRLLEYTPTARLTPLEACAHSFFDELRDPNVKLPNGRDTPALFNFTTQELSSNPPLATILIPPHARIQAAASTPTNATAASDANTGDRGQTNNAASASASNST

Regarding `CSc1nc(-c2ccc(F)cc2)c(-c2ccnc(NC(=O)[C@H]3C[C@H](Cl)C3)c2)[nH]1`, the IC50 (commonly the midpoint of a concentration-inhibition curve) in data set [1] came out at 0.038 µM; in data set [2] it was 0.395 µM.
In the same order, the values of `CSc1nc(-c2ccc(F)cc2)c(-c2ccnc(NC(=O)c3ccccn3)c2)[nH]1` are 0.042 µM and > 10 µM.
As to `COc1cccc(CCC(=O)Nc2cc(-c3[nH]c(SC)nc3-c3ccc(F)cc3)ccn2)c1`, the concentration for half-maximal inhibition (IC50) in data set [1] is 0.036 µM; in data set [2] it was 0.471 µM.
For `Cc1nc(-c2ccc(F)cc2)c(-c2ccnc(NC(=O)C3CC3)c2)[nH]1`, in that order: 0.019 µM and 0.053 µM.
Take `CSc1nc(-c2ccc(F)cc2)c(-c2ccnc(NC(=O)CC3CC3)c2)[nH]1`: the IC50 in data set [1] was determined as 0.015 µM; in [2], 0.215 µM.
In the same order, the values of `O=C(Nc1cc(-c2[nH]c(CCc3ccccc3)nc2-c2ccc(F)cc2)ccn1)C1CC1` are 0.02 µM and 0.133 µM.
Regarding `CSc1nc(-c2ccc(F)cc2)c(-c2ccnc(NC(=O)[C@@H]3C[C@H]3c3ccccc3)c2)[nH]1` (relative stereo), the IC50 in data set [1] was 0.015 µM; in data set [2], 0.808 µM.
For `CSc1nc(-c2ccc(F)cc2)c(-c2ccnc(NC(=O)c3ccoc3)c2)[nH]1`, in that order: 0.022 µM and 3.65 µM.
Consider `CSc1nc(-c2ccc(F)cc2)c(-c2ccnc(NC(=O)C3CC3)c2)n1C`, for which the IC50 was found to be 0.222 µM in data set [1] and 0.638 µM in [2].
For `COc1cc(CCC(=O)Nc2cc(-c3[nH]c(SCc4ccccc4)nc3-c3ccc(F)cc3)ccn2)cc(OC)c1OC`, in that order: 0.061 µM and 1.15 µM.
For `C[S+]([O-])c1nc(-c2ccc(F)cc2)c(-c2ccnc(NC(=O)C3CC3)c2)[nH]1` (centres undefined), the concentration at 2 h in [3] was found to be 65.8 ng/g. Further, the IC50 in [1] is 0.044 µM; in data set [4], 1.34 µM; in data set [2] it was 0.236 µM.
With `CSc1nc(-c2ccc(F)cc2)c(-c2ccnc(NC(=O)C3CCCC3)c2)[nH]1`, the IC50 came out at 0.04 µM in data set [1] and 0.136 µM in [2].
Turning to `Cc1ncc(-c2ccnc(NC(=O)C3CC3)c2)[nH]1`, the inhibition (as a rule, the change of the read-out against control, counted positive when it falls) in data set [5] was found to be 1%. For the same compound, the IC50 in [2] worked out at 1.68 µM.
Turning to `O=C(Nc1cc(-c2[nH]cnc2-c2ccc(F)cc2)ccn1)C1CC1`, the IC50 in data set [1] stood at 0.019 µM; in [2], 0.064 µM.
For `CSc1nc(-c2ccc(F)cc2)c(-c2ccnc(NC(=O)C3CCC3)c2)[nH]1`, in that order: 0.027 µM and 0.132 µM.
`O=C(Nc1cc(-c2[nH]c(-c3ccco3)nc2-c2ccc(F)cc2)ccn1)C1CC1`: the concentration for half-maximal inhibition (IC50) in data set [1] came to 0.018 µM; in data set [2], 0.156 µM.
Regarding `CSc1nc(-c2ccc(F)cc2)c(-c2ccnc(NC(=O)C3CC(=O)C3)c2)[nH]1`, the concentration for half-maximal inhibition (IC50) was found to be 0.02 µM in data set [1] and 0.183 µM in data set [2].
As for `COc1cc(CCC(=O)Nc2cc(-c3[nH]c(SC)nc3-c3ccc(F)cc3)ccn2)cc(OC)c1OC`, the IC50 turned out to be 0.088 µM in data set [1], 2.05 µM in data set [4] and 0.363 µM in data set [2].
Consider `CSc1nc(-c2ccc(F)cc2)c(-c2ccnc(NC(=O)[C@H]3C[C@@H](Cl)C3)c2)[nH]1`, for which the 50% inhibitory concentration (IC50) was 0.018 µM in [1] and 0.17 µM in data set [2].
For `CSc1nc(-c2ccc(F)cc2)c(-c2ccnc(NC(=O)Cc3ccc(C(F)(F)F)cc3)c2)[nH]1`, the half-maximal inhibitory concentration (IC50) in data set [1] was determined as 0.029 µM; in [2], 3.24 µM.
With `CSc1nc(-c2ccc(F)cc2)c(-c2ccnc(NC(=O)C3(C(F)(F)F)CC3)c2)[nH]1`, the half-maximal inhibitory concentration (IC50) in data set [1] is 0.184 µM; in [2], > 10 µM.
In the same order, the values of `O=C(Nc1cc(-c2[nH]c(-c3ccccc3)nc2-c2ccc(F)cc2)ccn1)C1CC1` are 0.027 µM and 0.57 µM.
In the same order, the values of `CSc1nc(-c2ccc(F)cc2)c(-c2ccnc(NC(=O)CCc3ccc(C(F)(F)F)cc3)c2)[nH]1` are 0.027 µM and 0.956 µM.
In the same order, the values of `COc1cc(CC(=O)Nc2cc(-c3[nH]c(SC)nc3-c3ccc(F)cc3)ccn2)cc(OC)c1OC` are 0.013 µM and 0.51 µM.
As to `CSc1nc(-c2ccnc(NC(=O)C3CC3)c2)c(-c2ccc(F)cc2)n1C`, the IC50 in data set [1] was determined as 1.6 µM; in [2], 1.78 µM.
In the same order, the values of `CSc1nc(-c2ccc(F)cc2)c(-c2ccnc(NC(=O)C3CCC(=O)C3)c2)[nH]1` (centres undefined) are 0.021 µM and 0.073 µM.
In the same order, the values of `CSc1nc(-c2ccc(F)cc2)c(-c2ccnc(NC(=O)C3CCCO3)c2)[nH]1` (centres undefined) are 0.028 µM and 0.527 µM.
On to `CC(=O)Nc1cc(-c2[nH]c(SCc3ccccc3)nc2-c2ccc(F)cc2)ccn1`, for which the IC50 in data set [1] came to 0.051 µM; in [2], 0.56 µM.
With `O=C(Nc1cc(-c2[nH]c(SCc3ccccc3)nc2-c2ccc(F)cc2)ccn1)C1CC1`, the half-inhibitory concentration (IC50) in data set [1] was 0.041 µM; in [4], 0.853 µM; in data set [2], 0.229 µM.
For the compound `O=C(Cc1ccc(F)cc1)Nc1cc(-c2[nH]c(SCc3ccccc3)nc2-c2ccc(F)cc2)ccn1`, the results for the 50% inhibitory concentration (IC50) in data set [1] and in [2] were 0.003 µM and 1.5 µM, respectively. Moreover, in [6], the Ratio IC50 is > 500. For the same compound, the remaining at 4 h in data set [7] was determined as 66%.
Turning to `O=C(Nc1cc(-c2[nH]c(Cc3ccccc3)nc2-c2ccc(F)cc2)ccn1)C1CC1`, the remaining at 2 h in [8] was determined as 69.8%. Besides, the remaining at 0.5 h in data set [9] turned out to be 78.1%. For the same compound, the remaining at 20 min in data set [10] stood at 83.6%. Moreover, the remaining at 10 min in data set [11] stood at 92.4%. Besides, the IC50 was determined as 0.018 µM in data set [1], 0.428 µM in data set [4] and 0.059 µM in data set [2]. Besides, the remaining at 3 h in [12] turned out to be 68.7%. For the same compound, the remaining at 4 h in [7] came to 66.1%. Besides, the remaining at 1 h in [13] came to 69.4%.
For the compound `COc1ccc(CCC(=O)Nc2cc(-c3[nH]c(SC)nc3-c3ccc(F)cc3)ccn2)cc1`, the values for the 50% inhibitory concentration (IC50) in data set [1] and in data set [2] were 0.055 µM and 0.542 µM, respectively.
As to `O=C(Nc1cc(-c2[nH]c(SCc3ccccc3)nc2-c2ccc(F)cc2)ccn1)C1CCCC1`, the half-maximal inhibitory concentration (IC50) in [1] turned out to be 0.02 µM; in data set [2], 0.663 µM.
`C[S+]([O-])c1ccc(-c2nc(-c3ccc(F)cc3)c(-c3ccncc3)[nH]2)cc1` (centres undefined) [SB-203580]: the IC50 in [14] is 3.2 µM.
`CSc1nc(-c2ccc(F)cc2)c(-c2ccnc(NC(C)=O)c2)[nH]1`: the half-inhibitory concentration (IC50) amounted to 0.045 µM in data set [1] and 0.152 µM in data set [2].
Regarding `CSc1nc(-c2ccc(F)cc2)c(-c2ccnc(NCC3CC3)c2)[nH]1`, the IC50 in data set [1] was 0.014 µM; in [2], > 10 µM.
In the case of `C[S+]([O-])c1nc(-c2ccc(F)cc2)c(-c2ccnc(NC(=O)C3CCC3)c2)[nH]1` (centres undefined), the figures for the IC50 in [1] and in data set [2] were 0.029 µM and 0.428 µM, respectively.
Consider `CSc1nc(-c2ccc(F)cc2)c(-c2ccnc(NC(=O)CN3CCCC3=O)c2)[nH]1`, for which the IC50 came out at 0.023 µM in [1] and 0.126 µM in [2].
